In ChEMBL document CHEMBL1671676, “In vitro activity of nemonoxacin, a novel nonfluorinated quinolone, against 2,440 clinical isolates” (2009) one finds Activity, RatioAUC/MIC and MIC90 data, which are given here for two compounds.

Holding throughout (assay type): functional
For test [1], the system named is Staphylococcus aureus. The test is described as follows: Antibacterial activity against methicillin-resistant Staphylococcus aureus assessed as percent cumulative susceptible isolates at minimum inhibitory concentration of 0.03 ug/ml by CLSI broth microdilution method. Set-up: scale not given: the % may be the effect or the level left. The procedure, abridged: (§1)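 Clinical isolates tested by CLSI broth microdilution using 96-well panels of doubling drug dilutions in cation-adjusted Mueller-Hinton broth with 5% lysed horse blood. MIC was read from these panels. Panel quality control used CLSI ATCC strains, including S. pneumoniae 49619, S. aureus 29213, E. faecalis 29212 and E. coli 25922. Cumulative percentages of isolates were tabulated at each MIC.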
(In general: In broth dilution the organism is exposed to a series of concentrations in liquid medium.)

Test [2] concerns Escherichia coli. Put plainly: Antibacterial activity against Escherichia coli assessed as percent cumulative susceptible isolates at minimum inhibitory concentration of >=[…] by CLSI broth microdilution method. More on the design: scale not given: the % may be the effect or the level left.
The test system of test [3] is Escherichia coli. Put plainly: Antibacterial activity against Escherichia coli assessed as percent cumulative susceptible isolates at minimum inhibitory concentration of 2 ug/ml by CLSI broth microdilution method. Set-up: scale not given: the % may be the effect or the level left.
Test [4] deals with Proteus mirabilis. Put plainly: Antibacterial activity against Proteus mirabilis assessed as percent cumulative susceptible isolates at minimum inhibitory concentration of >=[…] by CLSI broth microdilution method. More on the design: scale not given: the % may be the effect or the level left.
Test [5] concerns Enterococcus faecalis. The test is described as follows: Antibacterial activity against Enterococcus faecalis assessed as percent cumulative susceptible isolates at minimum inhibitory concentration of 128 ug/ml by CLSI broth microdilution method. More on the design: scale not given: the % may be the effect or the level left.
Test [6] relates to Staphylococcus aureus. Put plainly: Antibacterial activity against methicillin-susceptible Staphylococcus aureus assessed as percent cumulative susceptible isolates at minimum inhibitory concentration of 2 ug/ml by CLSI broth microdilution method. Set-up: scale not given: the % may be the effect or the level left.
For test [7], the system named is Staphylococcus aureus. The test is described as follows: Antibacterial activity against methicillin-susceptible Staphylococcus aureus assessed as percent cumulative susceptible isolates at minimum inhibitory concentration of […] by CLSI broth microdilution method. More on the design: scale not given: the % may be the effect or the level left.
In a further test the test system is Klebsiella pneumoniae. Put plainly: Antibacterial activity against Klebsiella pneumoniae assessed as percent cumulative susceptible isolates at minimum inhibitory concentration of 8 ug/ml by CLSI broth microdilution method. Set-up: scale not given: the % may be the effect or the level left.
Test [8] deals with Staphylococcus aureus. Put plainly: Antibacterial activity against non-levofloxacin susceptible Staphylococcus aureus assessed as percent cumulative susceptible isolates at minimum inhibitory concentration of 1 ug/ml by CLSI broth microdilution method. Set-up: scale not given: the % may be the effect or the level left.
Test [9] relates to Pseudomonas aeruginosa. The test is described as follows: Antibacterial activity against Pseudomonas aeruginosa assessed as percent cumulative susceptible isolates at minimum inhibitory concentration of >=[…] by CLSI broth microdilution method. More on the design: scale not given: the % may be the effect or the level left.
The subject of test [10] is Staphylococcus aureus. The test is described as follows: Antibacterial activity against hospital-associated methicillin-resistant Staphylococcus aureus assessed as percent cumulative susceptible isolates at minimum inhibitory concentration of 0.5 ug/ml by CLSI broth microdilution method. Set-up: scale not given: the % may be the effect or the level left.
A short description of test [11]: Ratio of fAUC (0 to 24 hrs) in in vitro PK/PD model at 750 mg to MIC for penicillin-resistant Streptococcus pneumoniae.
In test [12] the test system is Staphylococcus epidermidis. Put plainly: Antibacterial activity against methicillin-resistant Staphylococcus epidermidis assessed as percent cumulative susceptible isolates at minimum inhibitory concentration of […] by CLSI broth microdilution method. More on the design: scale not given: the % may be the effect or the level left.
Test [13] relates to Enterococcus faecalis. The test is described as follows: Antibacterial activity against Enterococcus faecalis assessed as percent cumulative susceptible isolates at minimum inhibitory concentration of 0.03 ug/ml by CLSI broth microdilution method. Set-up: scale not given: the % may be the effect or the level left.
In test [14] the test system is Staphylococcus aureus. Put plainly: Antibacterial activity against hospital-associated methicillin-resistant Staphylococcus aureus assessed as percent cumulative susceptible isolates at minimum inhibitory concentration of 4 ug/ml by CLSI broth microdilution method. More on the design: scale not given: the % may be the effect or the level left.
Test [15] has as its system Staphylococcus aureus. Put plainly: Antibacterial activity against hospital-associated methicillin-resistant Staphylococcus aureus assessed as percent cumulative susceptible isolates at minimum inhibitory concentration of 2 ug/ml by CLSI broth microdilution method. Set-up: scale not given: the % may be the effect or the level left. The gist of the method:
as §1

A further test concerns Enterococcus faecium. The test is described as follows: Antibacterial activity against Enterococcus faecium by CLSI M7-A7 broth microdilution method.
Test [16] has as its system Proteus mirabilis. The test is described as follows: Antibacterial activity against Proteus mirabilis assessed as percent cumulative susceptible isolates at minimum inhibitory concentration of […] by CLSI broth microdilution method. Set-up: scale not given: the % may be the effect or the level left.
Test [17] concerns Escherichia coli. The test is described as follows: Antibacterial activity against Escherichia coli assessed as percent cumulative susceptible isolates at minimum inhibitory concentration of <=[…] by CLSI broth microdilution method. More on the design: scale not given: the % may be the effect or the level left.
Test [18] concerns Staphylococcus aureus. Put plainly: Antibacterial activity against non-levofloxacin susceptible Staphylococcus aureus assessed as percent cumulative susceptible isolates at minimum inhibitory concentration of 8 ug/ml by CLSI broth microdilution method. More on the design: scale not given: the % may be the effect or the level left.
For test [19], the system named is Pseudomonas aeruginosa. Put plainly: Antibacterial activity against Pseudomonas aeruginosa assessed as percent cumulative susceptible isolates at minimum inhibitory concentration of 256 ug/ml by CLSI broth microdilution method. Set-up: scale not given: the % may be the effect or the level left.
The subject of test [20] is Staphylococcus epidermidis. Put plainly: Antibacterial activity against methicillin-susceptible Staphylococcus epidermidis assessed as percent cumulative susceptible isolates at minimum inhibitory concentration of […] by CLSI broth microdilution method. More on the design: scale not given: the % may be the effect or the level left.
Test [21] has as its system Staphylococcus aureus. The test is described as follows: Antibacterial activity against non-levofloxacin susceptible Staphylococcus aureus assessed as percent cumulative susceptible isolates at minimum inhibitory concentration of […] by CLSI broth microdilution method. More on the design: scale not given: the % may be the effect or the level left.
Test [22] deals with Staphylococcus aureus. Put plainly: Antibacterial activity against methicillin-susceptible Staphylococcus aureus assessed as percent cumulative susceptible isolates at minimum inhibitory concentration of 0.03 ug/ml by CLSI broth microdilution method. Set-up: scale not given: the % may be the effect or the level left.
For test [23], the system named is Staphylococcus epidermidis. Put plainly: Antibacterial activity against methicillin-susceptible Staphylococcus epidermidis assessed as percent cumulative susceptible isolates at minimum inhibitory concentration of 32 ug/ml by CLSI broth microdilution method. Set-up: scale not given: the % may be the effect or the level left. The gist of the method:
as §1

Test [24] relates to Staphylococcus aureus. Put plainly: Antibacterial activity against community-associated methicillin-resistant Staphylococcus aureus assessed as percent cumulative susceptible isolates at minimum inhibitory concentration of 8 ug/ml by CLSI broth microdilution method. Set-up: scale not given: the % may be the effect or the level left. The gist of the method: as §1
Test [25] deals with Staphylococcus epidermidis. Put plainly: Antibacterial activity against methicillin-susceptible Staphylococcus epidermidis assessed as percent cumulative susceptible isolates at minimum inhibitory concentration of 8 ug/ml by CLSI broth microdilution method. Set-up: scale not given: the % may be the effect or the level left.
The subject of test [26] is Staphylococcus epidermidis. The test is described as follows: Antibacterial activity against methicillin-resistant Staphylococcus epidermidis assessed as percent cumulative susceptible isolates at minimum inhibitory concentration of 4 ug/ml by CLSI broth microdilution method. More on the design: scale not given: the % may be the effect or the level left.
For another test, the system named is Enterobacter cloacae. The test is described as follows: Antibacterial activity against Enterobacter cloacae assessed as percent cumulative susceptible isolates at minimum inhibitory concentration of 2 ug/ml by CLSI broth microdilution method. More on the design: scale not given: the % may be the effect or the level left.
For test [27], the system named is Streptococcus pneumoniae. The test is described as follows: Antibacterial activity against penicillin-resistant Streptococcus pneumoniae assessed as percent cumulative susceptible isolates at minimum inhibitory concentration of 1 ug/ml by CLSI broth microdilution method. More on the design: scale not given: the % may be the effect or the level left.
For test [28], the system named is Enterococcus faecalis. The test is described as follows: Antibacterial activity against Enterococcus faecalis assessed as percent cumulative susceptible isolates at minimum inhibitory concentration of 32 ug/ml by CLSI broth microdilution method. Set-up: scale not given: the % may be the effect or the level left.
In test [29] the test system is Streptococcus pneumoniae. The test is described as follows: Antibacterial activity against Streptococcus pneumoniae assessed as percent cumulative susceptible isolates at minimum inhibitory concentration of 8 ug/ml by CLSI broth microdilution method. Set-up: scale not given: the % may be the effect or the level left.
Test [30] deals with Staphylococcus aureus. The test is described as follows: Antibacterial activity against community-associated methicillin-resistant Staphylococcus aureus assessed as percent cumulative susceptible isolates at minimum inhibitory concentration of 1 ug/ml by CLSI broth microdilution method. Set-up: scale not given: the % may be the effect or the level left.

Converted amounts (≈) assume the structure as drawn.

As to `COc1c(N2C[C@@H](C)C[C@H](N)C2)ccc2c(=O)c(C(=O)O)cn(C3CC3)c12` [NEMONOXACIN], the Activity in the test on Staphylococcus aureus [1] is listed as 6.3%; in the test on Escherichia coli [2], 100%; in the test on Escherichia coli [3] it was 75.5%; in the test with Proteus mirabilis [4] it was 100%; with Enterococcus faecalis [5], 100%; with Staphylococcus aureus [6], 96%. In addition, the Activity is given as 30.5% in the test with Staphylococcus aureus [7]; 95% in the test with Klebsiella pneumoniae; 30.6% in the test on Staphylococcus aureus [8]; 100% with Pseudomonas aeruginosa [9]; 5.1% in the test on Staphylococcus aureus [10]; 33.3% in test [12]. Further, the Activity in the test with Enterococcus faecalis [13] is listed as 2.5%; in the test with Staphylococcus aureus [14], 57.6%; in the test on Staphylococcus aureus [15], 22.2%; in the test on Proteus mirabilis [16], 24.2%; with Escherichia coli [17] it was 0.2%; with Staphylococcus aureus [18], 76.2%. For the same compound, the Activity in the test with Pseudomonas aeruginosa [19] is 99.3%; in test [20] it was 37.2%; with Staphylococcus aureus [21] it was 8.9%; in the test on Staphylococcus aureus [22], 71.9%. The RatioAUC/MIC in [11] was greater than 393. The compound further yielded an MIC90 against Enterococcus faecium of 128 µg/mL (≈ 345 µM).
On to `C[C@H]1COc2c(N3CCN(C)CC3)c(F)cc3c(=O)c(C(=O)O)cn1c23.C[C@H]1COc2c(N3CCN(C)CC3)c(F)cc3c(=O)c(C(=O)O)cn1c23.O` [LEVOFLOXACIN], for which the Activity in [23] is on record as 100%; in the test on Staphylococcus aureus [24], 96%; in test [25], 76.7%; in [26] it was 11.1%; in the test with Enterobacter cloacae it was 93.1%; in the test on Streptococcus pneumoniae [27], 90.6%. Also, the Activity with Enterococcus faecalis [28] came to 100%; with Streptococcus pneumoniae [29], 99.5%; with Staphylococcus aureus [30], 32%.

A word on the MIC90: it is the lowest concentration that inhibits either 90% of growth or 90% of the strains tested, depending on the study.
